Assay results published in ChEMBL document CHEMBL1154141, “Meroditerpenoids and derivatives from the brown alga Cystoseira baccata and their antifouling properties” (J Nat Prod, 2008).
≈ marks a conversion by molar mass, not a printed value. Calls of active or inactive are those of the source. No cut-off for these calls is given here.

Experiments:
[1] = system: Pseudoalteromonas distincta; assay: Antibacterial activity against Pseudoalteromonas elyakovii ATCC 700519 after 48 hrs by microtiter broth dilution method; format: functional; conditions: ATCC 700519, 48 h
Summary of the method: (§1)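 Marine bacterial strains at 2×10^8 cells/mL were exposed to compound for 48 h at 25 °C in Mueller Hinton broth supplemented with NaCl (15 g/L). MIC was set by microtiter broth dilution against a culture-medium control.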

[2] = system: Escherichia coli; assay: Antibacterial activity against Escherichia coli ATCC 35049 after 48 hrs by microtiter broth dilution method; format: functional; conditions: ATCC 35049, 48 h
Summary of the method: (§2)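 Terrestrial bacterial strains at 2×10^8 cells/mL were incubated with compound for 48 h at 25 °C in trypsic soy broth. MIC was read by microtiter broth dilution against a culture-medium control.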

[3] = system: Chrysotila roscoffensis; assay: Antimicrobial activity against Pleurochrysis roscoffensis AC 238 after 48 hrs; format: functional, organism-based
Summary of the method: (§3)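 Microalgal cultures (0.4 μg/mL chlorophyll A) in F/2 medium were incubated with compound for 48 h at 18 °C under a 15:9 light:dark cycle with cool-white fluorescent light at 54 μmol photons/m²·s. Relative optical density at 600 nm gave the MIC versus a seawater control.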

[4] = Toxicity against Echinus esculentus larvae after 48 hrs
Summary of the method: (§4)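 Larvae incubated with compounds at 0.5, 1, 2.5, 5, 10, 25, 50 and 100 μg/mL, 10–15 larvae per well in 2 mL solution. Viable larvae counted after 48 h exposure. LC50 is the concentration giving 50% mortality relative to control, derived by curve fitting. Six replicates per test and control, with two batches of organisms.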

[5] = system: Polaribacter irgensii; assay: Antibacterial activity against Polaribacter irgensii ATCC 700398 after 48 hrs by microtiter broth dilution method; format: functional; conditions: ATCC 700398, 48 h; summary of the method: as §1
[6] = system: Vibrio aestuarianus; assay: Antibacterial activity against Vibrio aestuarianus ATCC 35048 after 48 hrs by microtiter broth dilution method; format: functional; conditions: ATCC 35048, 48 h; summary of the method: as §1
[7] = system: Bacillus subtilis; assay: Antibacterial activity against Bacillus subtilis ATCC 55572 after 48 hrs by microtiter broth dilution method; format: functional; conditions: ATCC 55572, 48 h; summary of the method: as §2
[8] = system: Cylindrotheca closterium; assay: Antimicrobial activity against Cylindrotheca closterium AC 170 after 48 hrs; format: functional, organism-based; summary of the method: as §3
[9] = system: Exanthemachrysis gayraliae; assay: Antimicrobial activity against Exanthemachrysis gayraliae AC 15 after 48 hrs; format: functional; summary of the method: as §3
[10] = system: Salmonella typhimurium; assay: Antibacterial activity against Salmonella Typhimurium ATCC 35986 after 48 hrs by microtiter broth dilution method; format: functional, Salmonella enterica subsp. enterica serovar Typhimurium; conditions: Salmonella enterica, ATCC 35986, 48 h; summary of the method: as §2
[11] = Toxicity against Crassostrea gigas larvae after 48 hrs; summary of the method: as §4
[12] = system: Ulva intestinalis; assay: Antimicrobial activity against Ulva intestinalis after 48 hrs; format: functional, organism-based
Summary of the method: (§5)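 Spores (3000 spores/mL) in F/2 medium were exposed to compound for 48 h at 18 °C under a 15:9 light:dark cycle with cool-white fluorescent light at 54 μmol photons/m²·s. Germination and attachment rates were then scored.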

[13] = system: Sargassum muticum; assay: Antimicrobial activity against Sargassum muticum after 48 hrs; format: functional, organism-based; summary of the method: as §5
[14] = Inhibition of Mytilus edulis phenoloxidase after 2 hrs
Summary of the method: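 Purified mussel phenoloxidase was preincubated with compound for 2 h. Activity was then followed as the rise in absorbance at 475 nm with L-Dopa (10 mM) as substrate, and percent inhibition was calculated against the control.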

Row | SMILES | MIC [1] [µg/mL] | MIC [2] [µg/mL] | Activity [3] | LC50 at 48 h [4] [µg/mL] | MIC [5] [µg/mL] | MIC [6] [µg/mL] | MIC [7] [µg/mL] | Activity [8] | Activity [9] | MIC [10] [µg/mL] | LC50 at 48 h [11] [µg/mL] | IC50 [12] [µg/mL] | IC50 [13] [µg/mL] | MIC ([9]; AC 15, 48 h) [µg/mL] | IC50 [14] [µg/mL]
1 | COc1cc(C)c(O)c(C/C=C(\C)C[C@]2(O)C[C@@]3(C)CCC[C@]3(C)C(=O)[C@@H]2CC(C)(C)O)c1 | > 100 | > 100 | inactive | > 100 | > 100 | > 100 | > 100 | inactive | inactive | > 100 | > 100 | – | – | – | –
2 | COc1cc(C)c2c(c1)C=C[C@@](C)(CC1=C(CC(C)(C)O)C(=O)[C@@]3(C)CCC[C@]3(C)C1)O2 | > 100 | > 100 | inactive | > 100 | > 100 | > 100 | > 100 | inactive | inactive | > 100 | > 100 | – | – | – | –
3 | CC1=C(CC(C)(C)O)C(=O)[C@@]2(C)CCC[C@]2(C)C1 | > 100 | > 100 | inactive | > 100 | > 100 | > 100 | > 100 | inactive | – | > 100 | > 100 | 1 (≈ 3.99 µM) | 1 (≈ 3.99 µM) | 1 (≈ 3.99 µM) | 1 (≈ 3.99 µM)
4 | CC(=O)/C=C1\C[C@@]2(C)CCC[C@]2(C)C2=C1CC(C)(C)O2 | > 100 | > 100 | inactive | > 100 | > 100 | > 100 | > 100 | inactive | inactive | > 100 | > 100 | 2.5 (≈ 9.11 µM) | > 100 | – | 2.5 (≈ 9.11 µM)
5 | COc1cc(C)c(O)c(C/C=C(\C)CC2=C(CC(C)(C)O)C(=O)[C@@]3(C)CCC[C@]3(C)C2)c1 | > 100 | > 100 | inactive | > 100 | > 100 | > 100 | > 100 | inactive | inactive | > 100 | > 100 | – | – | – | –
6 | COc1cc(C)c2c(c1)C=C[C@](C)(CC1=C(CC(C)(C)O)C(=O)[C@@]3(C)CCC[C@]3(C)C1)O2 | > 100 | > 100 | inactive | > 100 | > 100 | > 100 | > 100 | inactive | inactive | > 100 | > 100 | > 100 | 2.5 (≈ 5.7 µM) | – | 1 (≈ 2.28 µM)
